This is a sample that favours compounds with a hit; in the whole collection about 3.3% have one here.
SENP7 block – inhibitors of human SENP7 protease; Q9BQF6; inhibition, % at 5 µM; hit rate 1.5% among 330,000; recombinant SENP7, Z-RLRGG-aminoluciferin luminescence, 40 min;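 active = inhibition above about 50% at the single test dose, limit read from the data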;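 also: plate controls were DMSO with enzyme for no effect and no enzyme buffer wells for full effect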
SENP8 block-1 – blocks human SENP8 cleavage of Nedd8 substrate; Q96LD8; recombinant SENP8, Nedd8 substrate fluorescence; inhibition, % at 20 µM; hit rate 0.64% among 360,000; in the data active = inhibition mostly above about 40%, no sharp cut-off; inactive = mostly below about 27%
Target sequence (Q96LD8 whole entry, looked up): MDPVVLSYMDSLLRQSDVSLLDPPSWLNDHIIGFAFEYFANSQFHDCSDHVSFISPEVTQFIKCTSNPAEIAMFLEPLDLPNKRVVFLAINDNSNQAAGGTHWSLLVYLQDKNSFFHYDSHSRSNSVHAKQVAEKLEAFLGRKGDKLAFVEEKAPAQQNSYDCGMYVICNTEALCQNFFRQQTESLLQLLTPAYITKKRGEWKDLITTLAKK
SENP6 block – inhibitors of human SENP6 protease. inhibition, % at 10 µM. hit rate 1.8% among 330,000. AID 2599. Recombinant SENP6 catalytic domain, aminoluciferin luminescence. Q9GZR1;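 active = inhibition above about 50% at the single tested dose, limit read from the data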;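 also: plate controls were DMSO wells with enzyme for no effect and DMSO wells lacking enzyme for full effect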
NRP1-CendR mod – alters CendR peptide binding to human NRP-1; O14786; FAM-RPARPAR peptide binding to NRP-1, fluorescence polarization; inhibition, % at 25 µM; hit rate 0.85% among 360,000;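 active = inhibition or corrected inhibition above about 18%, plus a signal ratio from 0.5 to 1.5, limit read from the data, passing the limit was not always enough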
SENP8 block-2 – blocks the human protease SENP8. inhibition, % at 10 µM. hit rate 1.2% among 330,000. Q96LD8. purified SENP8, Z-RLRGG-aminoluciferin cleavage, luminescence. AID 2540; in the data active = inhibition above about 50%
SENP1 inh – SENP1 (human) catalytic domain inhibition; recombinant SENP1 catalytic domain, CyPet-SUMO1-YPet FRET cleavage; inhibition, % at 10 µM; Q9P0U3; hit rate 0.21% among 360,000;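 active = inhibition at least 30% at 10 µM, raw YFP signal under a set limit, fluorescence ratio 0.5 to 1.5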;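 also: 0% = enzyme with DMSO and 100% = no enzyme wells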
Target sequence (Q9P0U3 419-644 limits assumed): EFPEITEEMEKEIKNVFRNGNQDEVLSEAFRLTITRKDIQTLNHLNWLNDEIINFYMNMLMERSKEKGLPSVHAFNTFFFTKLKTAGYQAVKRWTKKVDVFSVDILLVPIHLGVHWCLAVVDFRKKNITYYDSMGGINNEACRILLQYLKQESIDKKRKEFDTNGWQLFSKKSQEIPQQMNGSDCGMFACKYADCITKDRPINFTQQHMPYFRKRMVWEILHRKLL
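Test system: human SENP1 catalytic domain; medium: Tris pH 8 buffer plus EDTA, NaCl, BME, BSA, NP40, catalase; incubation: 50 min reaction at room temperature; technique: FRET, CFP and YFP emission; controls: no-enzyme low control and enzyme-plus-DMSO high control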
SENP8 conf – confirmation of human SENP8 protease inhibitors; shares compounds with SENP7 block; Recombinant SENP8, Z-RLRGG-aminoluciferin luminescence, 60 min; inhibition, % at 12.5 µM; hit rate 40% among 6,200;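 active = mean inhibition across replicates above about 50%, limit read from the data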
SENP6 conf – human SENP6 inhibition, confirmed | shares compounds with SENP7 block | recombinant SENP6, Z-RLRGG-aminoluciferin luminescence | inhibition, % at 12.5 µM | hit rate 58% among 6,200
SENP7 conf – human SENP7 inhibition, confirmed; shares compounds with SENP7 block; recombinant SENP7, Z-RLRGG-aminoluciferin luminescence, 40 min; inhibition, % at 12.5 µM; hit rate 69% among 6,200; AID 488917
Casp3 select – caspase-3 inhibition (SENP selectivity assay). shares compounds with SENP7 block. purified caspase-3, Z-DEVD-aminoluciferin luminescence, 60 min. inhibition, % at 12.5 µM. hit rate 60% among 6,200. AID 488918;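 active = mean inhibition above about 50%, limit read from the data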;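 also: plate controls were enzyme with DMSO for no effect and wells without caspase-3 for full effect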
Target sequence (P42574 28-227 limits assumed): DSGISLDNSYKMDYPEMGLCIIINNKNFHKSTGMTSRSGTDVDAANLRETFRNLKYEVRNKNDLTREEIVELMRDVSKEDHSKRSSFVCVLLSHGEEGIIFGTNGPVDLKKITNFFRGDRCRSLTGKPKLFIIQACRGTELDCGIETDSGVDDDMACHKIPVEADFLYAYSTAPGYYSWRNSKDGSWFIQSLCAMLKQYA
Luc interf – counter-screen for SENP inhibitors: luminescence interference | inhibition, % at 12.5 µM | Pre-incubated SENP8/Z-RLRGG-aminoluciferin, luciferase luminescence interference | shares compounds with SENP7 block | hit rate 39% among 6,200;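 active = mean inhibition above about 50% when retested at one dose, limit read from the data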;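 also: plate controls were DMSO wells with completed reaction for no effect and substrate without enzyme for full effect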
The depositor's hits bear a star; i = inactive; . = not tested or not shown.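 The calls were made as follows, unless noted: active = mean inhibition above about 50% in the one-dose retest (limit read from the data); inactive = the rest.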

SMILES | SENP7 block | SENP8 block-1 | SENP6 block | NRP1-CendR mod | SENP8 block-2 | SENP1 inh | others
CC(=O)OC1C(O)C2=C3C4(C)C1C(C)(C)C(=O)CC4C3(O)C(OC(C)=O)C1(CC1C)C2=O (stereo not drawn) | . | 8 | . | -3 | . | -2
CCCCCSc1cc(OC)c(CCN(C)C)cc1OC | 0 | 21 | 53* | -6 | 3 | 1 | SENP8 conf=10;SENP6 conf=5;SENP7 conf=8;Casp3 select=4;Luc interf=4
Cc1ccc2c(c1Cl)NC(C(=O)O)C1CC(Sc3ccccc3[N+](=O)[O-])C(Cl)C21 (stereo not drawn) | 3 | 30 | 4 | 8 | 6 | -1
CN1C(=O)NC(=O)/C(=C/c2ccc([N+](=O)[O-])s2)C1=O | 6 | 58* | 50 | -6 | 33 | 5
CCOC(=O)c1cccc(NC(=O)c2c(O)[nH]c(=O)[nH]c2=O)c1 | 51* | 7 | 58* | 2 | 27 | 0 | SENP8 conf=48;SENP6 conf=41;SENP7 conf=81*;Casp3 select=73*;Luc interf=45
COc1ccc(OC(=O)N(C)C)c(CN(C)C)c1 | 2 | 9 | 4 | 27* | -6 | 3
O=c1[nH]c(=S)[nH]c(O)c1N=Nc1cccc(S(=O)(=O)N2CCOCC2)c1 | 0 | 32 | -7 | -1 | 1 | -2
O=C(Nc1ccc(Cl)cc1)N1CC2CC(C1)c1cccc(=O)n1C2 (stereo not drawn) | 16 | 1 | -5 | 5 | -9 | 3
COc1ccc2c3c([nH]c2c1)C(C)NCC3 (stereo not drawn) | 10 | -190 | -20 | -121 | -9 | -20
Cn1ncnc2c(=O)n(C)c(=O)nc1-2 | 96* | 101* | 95* | 22 | 96* | 38*
COC(=O)C1=C(C(=O)OC)C2OC1c1cc3ccccc3cc12 | . | -2 | . | 5 | . | 1
O=c1[nH]c(=S)[nH]c(O)c1N=Nc1ccc2c(c1)OCO2 | 85* | 28 | 89* | -85 | 82* | 19
CCN(CC)C(=O)c1ccc2c(c1)C1C=CCC1C(C(=O)O)N2 (stereo not drawn) | 7 | 27 | 14 | 45* | 9 | -95
CN(C)C(CNC(=O)Cc1c(Cl)cccc1Cl)c1ccccc1 (stereo not drawn) | -4 | -386 | -5 | 26* | -9 | 3
COCCNC(=O)c1c(N)n(Cc2ccco2)c2nc3ccccc3nc12 | 5 | -274 | -7 | -37 | 0 | -21
CCC(C)NC(=O)c1c(N)n(Cc2ccc3c(c2)OCO3)c2nc3ccccc3nc12 (stereo not drawn) | 68* | i | 90* | 18 | 92* | -18 | SENP8 conf=2;SENP6 conf=11;SENP7 conf=11;Casp3 select=-3;Luc interf=3
O=[N+]([O-])c1ccc(N2CCOCC2)c2c1no[n+]2[O-] | . | 17 | . | 3 | . | 10
CC12CCC3c4ccc(OP(=O)(N5CC5)N5CC5)cc4CCC3C1CCC2=O (stereo not drawn) | . | 14 | . | 26* | . | 0
CCCCCSc1cc(O)c(C(CNC)C(C)C)cc1OC (stereo not drawn) | -10 | 8 | -7 | -2 | -10 | 0
O=c1[nH]c2ccccc2n1C1CCN(C(c2cc3ccccc3o2)c2nnnn2Cc2ccccc2)CC1 (stereo not drawn) | . | 12 | . | -10 | . | -8
CNC(=O)Oc1ccc(-c2cn3cc(Cl)ccc3n2)cc1 | 67* | -333 | 78* | 3 | 64* | 0 | SENP8 conf=37;SENP6 conf=37;SENP7 conf=75*;Casp3 select=72*;Luc interf=21
CC(NCc1cccc(Cl)c1Cl)C(O)c1ccccc1 (stereo not drawn) | 2 | 4 | 7 | -9 | 8 | 0
OCC[n+]1c2ccccc2nc2ccc(N3CCOCC3)cc21 | 22 | 31 | 52* | 14 | 38 | 0 | SENP8 conf=49;SENP6 conf=68*;SENP7 conf=40;Casp3 select=48;Luc interf=18
CN(C)c1ccc(N=Cc2c(O)n(CCC3=CCCCC3)c(=O)[nH]c2=O)cc1 | 0 | -19 | -7 | 61* | -1 | -24
COc1ccc(C(O)c2cc(OC)ccc2OP(=O)(N(C)C)N(C)C)cc1 (stereo not drawn) | -8 | 12 | -23 | 17 | -12 | 0
SMILES | SENP7 block | SENP8 block-1 | SENP6 block | NRP1-CendR mod | SENP8 block-2 | SENP1 inh | others
Nc1c(C(=O)NCCN2CCOCC2)c2nc3ccccc3nc2n1Cc1ccccc1 | 6 | -425 | 25 | -5 | 0 | -30
CCN(CC)C(=O)c1ccc(N(Cc2ccccc2)S(C)(=O)=O)cc1 | 5 | 5 | -30 | 8 | -7 | 1
COCCCn1c(N)c(C(=O)Nc2sc3c(c2C(=O)OC)CCCC3)c2nc3ccccc3nc21 | 71* | -269 | 91* | -61 | 89* | -25 | SENP8 conf=1;SENP6 conf=7;SENP7 conf=16;Casp3 select=7;Luc interf=3
O=C(O)c1ccc2c(c1)C1C(Cl)C(Sc3ccccc3[N+](=O)[O-])CC1C(c1cccc([N+](=O)[O-])c1)N2 (stereo not drawn) | . | 49* | . | 17 | . | 4
O=C1C=C(N2CC2)c2ccccc2C1=O | . | 64* | . | 25* | . | 1
O=C(CCc1ccccc1)N1Cc2cc(N3CCOCC3)ccc2-n2nncc2C1 | . | -5 | . | 6 | . | 2
CCC(C)NC(=O)c1c(N)n(CCCOC)c2nc3ccccc3nc12 (stereo not drawn) | 90* | -265 | 86* | -12 | 92* | -30 | SENP8 conf=40;SENP6 conf=83*;SENP7 conf=74*;Casp3 select=16;Luc interf=18
CC[C@H]1c2ccccc2[C@@H]2CC[C@H]1N2c1ccccc1 | . | -54 | . | 2 | . | -5
CCCCOC(=O)c1ccc(NC(=O)c2c(O)[nH]c(=O)[nH]c2=O)cc1 | -8 | -1 | -23 | 0 | -12 | 4
O=[N+]([O-])c1ccc(NCc2ccccc2)c2nonc12 | 26 | . | 43 | . | 21 | .
CCN(CC)c1ccc(N=Cc2c(O)n(CCC3=CCCCC3)c(=O)[nH]c2=O)cc1 | 7 | -6 | -9 | 137 | -9 | -28
COc1ccc(-c2cc(=Nc3cccc(C(=O)O)c3)c3cc(C)ccc3o2)cc1 | 82* | -408 | 50 | 6 | 64* | 2 | SENP8 conf=10;SENP6 conf=53*;SENP7 conf=68*;Casp3 select=51*;Luc interf=65*
O=c1[nH]c(O)c(N=Nc2cc(C(F)(F)F)ccc2Cl)c(=O)[nH]1 | 5 | 16 | -4 | 6 | -1 | -8

Screening data deposited in PubChem BioAssay by Sanford-Burnham Center for Chemical Genomics.
